Measurements collected from several papers.
Compare with care: the assays were run in different laboratories.
Target: Acetylcholinesterase (ACHE, Homo sapiens, UniProt P22303)
Mode: inhibitor

| SMILES | assay | IC50 |
| --- | --- | --- |
| O=[N+]([O-])c1c[nH]c(-c2n[nH]c(=S)n2/N=C/c2cc(Cl)cc(Cl)c2)c1 | enzyme activity, Ellman | 13.6 µM |
| CNC(=O)c1ccc(-c2cnn3ccc(C(=O)N(C)c4ccc(Cl)c(C(=O)OC)c4)cc23)cc1 | cell-free assay | > 30 µM |
| Cn1cc(-c2cc(C(=O)NN=Cc3ccccc3O)no2)c2ccccc21 | enzyme activity | > 100 µM |
| COc1ccc(/C=N/n2c(-c3cc([N+](=O)[O-])c[nH]3)n[nH]c2=S)cc1 | enzyme activity, Ellman | 25.1 µM |
| O=C(NCCN1CCCCC1)c1ccc(Cl)cc1 | enzyme activity, Ellman | 46 µM |
| Cn1cc(-c2cc(C(=O)NN=Cc3ccccc3)no2)c2ccccc21 | enzyme activity | > 100 µM |
| O=[N+]([O-])c1c[nH]c(-c2n[nH]c(=S)n2/N=C/c2ccc(Oc3ccccc3)cc2)c1 | enzyme activity, Ellman | 19.3 µM |
| CNC(=O)c1ccc(-c2cnn3ccc(C(=O)N(C)c4ccc(Cl)c(C(=O)O)c4)cc23)cc1 | cell-free assay | > 30 µM |
| COc1ccccc1C(=O)NCCN1CCCCC1 | enzyme activity, Ellman | 4.7 µM |
| C#CCN(C)CCCCOc1cccc(CN(C)c2c3c(nc4ccccc24)CCCC3)c1 | enzyme activity, Ellman | 6.09 µM |
| COc1ccc(OC)c(C=NNC(=O)c2cc(-c3cn(C)c4ccccc34)on2)c1 | enzyme activity | > 100 µM |
| C#CCN(C)CCCOc1cccc(CN(C)c2c3c(nc4ccccc24)CCCC3)c1 | enzyme activity, Ellman | 2.82 µM |
| Cn1cc(-c2cc(C(=O)NN=Cc3ccccc3F)no2)c2ccccc21 | enzyme activity | > 100 µM |
| O=[N+]([O-])c1c[nH]c(-c2n[nH]c(=S)n2/N=C/c2ccc(Cl)cc2[N+](=O)[O-])c1 | enzyme activity, Ellman | 15.1 µM |
| O=C(NCCN1CCCCC1)c1ccccc1[N+](=O)[O-] | enzyme activity, Ellman | 19 µM |
| C#CCN(C)CCCCCOc1cccc(CN(C)c2c3c(nc4ccccc24)CCCC3)c1 | enzyme activity, Ellman | 2.6 µM |

| SMILES | assay | IC50 |
| --- | --- | --- |
| Cn1cc(-c2cc(C(=O)NN=Cc3cccc(Br)c3)no2)c2ccccc21 | enzyme activity | > 100 µM |
| O=C(NCCN1CCCCC1)c1ccccc1Cl | enzyme activity, Ellman | 0.09 µM |
| COc1ccc(S(=O)(=O)Oc2cccc(C=NNC(=O)c3ccc(F)cc3)c2)cc1 | enzyme activity, Ellman | 0.0895 µM |
| O=[N+]([O-])c1c[nH]c(-c2n[nH]c(=S)n2/N=C/c2ccc(F)cc2)c1 | enzyme activity, Ellman | 8.2 µM |
| C#CCN(C)CCCCOCc1ccc(CN(C)c2c3c(nc4ccc(C)cc24)CCCC3)cc1 | enzyme activity, Ellman | 16.2 µM |
| O=[N+]([O-])c1c[nH]c(-c2n[nH]c(=S)n2/N=C/c2ccc(C(F)(F)F)cc2)c1 | enzyme activity, Ellman | 5.1 µM |
| CCN(CC)c1ccc(C=NNC(=O)c2ccc(F)cc2)c(OS(=O)(=O)c2ccc(OC)cc2)c1 | enzyme activity, Ellman | 0.0837 µM |
| C#CCN(C)CCCCCCOCc1ccc(CN(C)c2c3c(nc4ccccc24)CCCC3)cc1 | enzyme activity, Ellman | 1.57 µM |
| COc1ccc(C(=O)NCCN2CCCCC2)cc1 | enzyme activity, Ellman | 5.6 µM |
| C#CCN(C)CCCCCOCc1ccc(CN(C)c2c3c(nc4ccc(C)cc24)CCCC3)cc1 | enzyme activity, Ellman | 13.4 µM |
| CSc1ccc(C=NNC(=O)c2cc(-c3cn(C)c4ccccc34)on2)cc1 | enzyme activity | > 100 µM |
| O=[N+]([O-])c1c[nH]c(-c2n[nH]c(=S)n2/N=C/c2ccc(Cl)c([N+](=O)[O-])c2)c1 | enzyme activity, Ellman | 13.2 µM |
| O=C(NCCN1CCCCC1)c1ccccc1F | enzyme activity, Ellman | 0.013 µM |
| O=[N+]([O-])c1c[nH]c(-c2n[nH]c(=S)n2/N=C/c2ccc(F)c(O)c2)c1 | enzyme activity, Ellman | 9.2 µM |
| COc1ccc(S(=O)(=O)Oc2cc(OC)ccc2C=NNC(=O)c2ccc(F)cc2)cc1 | enzyme activity, Ellman | 0.0919 µM |
